T cruzi repl: inhibitors of intracellular T. cruzi growth, primary screen, luminescence, NIH3T3 host cells; T. cruzi beta-gal in NIH3T3, 90 h; inhibition, % (test concentration not listed); actives 1.4% (n = 300,000);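 active means mean inhibition across valid replicates above about 55%, limit read from the data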;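 further: signal also drops with host cell toxicity which is not excluded here; 0% = plate median of DMSO wells and 100% = zero luminescence signal; higher percent means less beta-gal luminescence so fewer parasites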
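System – NIH/3T3 host cells with β-galactosidase reporter T. cruzi · Doses – single 50 nL compound addition per well in DMSO · Reagent – 5000 T. cruzi trypomastigotes/well · Medium – Low-serum DMEM with 2% FBS · Timing – ≥90 h infection period, 3 h prior cell attachment · Evaluation – parasite load inhibition, % · Technique – GalScreen luminescence, 60 min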
WT yeast gro inh: growth inhibition of WT strain, primary screen, mitochondrial fusion inhibitor project, WT and mutant strains, chemical genetic; inhibition, % at 10 µM; mitochondrial fusion phenotypic screen; actives 2.1% (n = 190,000); AID 1362, 2008; in the data active means inhibition above about 58%; tested in S. cerevisiae
Beta cell apopt: inhibitors of cytokine-induced beta cell apoptosis, primary screen, luminescence; INS-1E cytokine-induced death, ATP luminescence, 48 h; percent of positive-control rescue, neutral wells zero; protection from apoptosis, % (test concentration not listed); actives 0.8% (n = 300,000);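 active means Every replicate reaches about 75%, or at least half do and their mean reaches it too, limit read from the data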;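 further: 0% = cytokine-treated negative control wells and 100% = positive control rescue; higher means more ATP so stronger rescue from cytokine killing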
Efflux pump inh: inhibitors of Candida efflux pumps in yeast, primary screen, S. cerevisiae, Nile Red, multiplex; AID 485275, 2010; inhibition, % at 10 µM; S. cerevisiae Candida pump triplex; actives 0.44% (n = 330,000);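 active means plate passing quality check with inhibition over a set limit, or well fluorescence over plate mean plus 4 SD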;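 further: Nile Red retained in pooled yeast measured as flow cytometry median fluorescence; 0% = buffer negative control and 100% = Enniatin B positive control; higher means more Nile Red kept so more efflux inhibition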
SUMO Mot1 rescue: yeast Mot1-301 growth rescue at high temperature, primary screen, SUMOylation pathway inhibitor project, S. cerevisiae, ATP luminescence, 38.5C; S. cerevisiae Mot1-301 growth rescue; percent above DMSO median, 100 means doubled; growth rescue, % at 18.8 µM; actives 1% (n = 320,000);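 active means every valid replicate shows activation above 250% relative to neutral control wells; inactive means the rest, any valid replicate at or below 250%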;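 further: OY570 slx delta 5 strain wells were the positive control but not used for scaling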
CSC inhib: cancer stem cell viability inhibitors, primary screen, luminescence; cancer stem cell-like cells viability; inhibition, % at 7.5 µM; actives 1.1% (n = 300,000); AID 2717, 2010; in the data active means inhibition above about 75%; tested in HMLE shEcad cells
* marks the source's active call; other numbers are inactive results; . = not tested or not shown; + = active, no number. Shown are actives, neighbours in structure and some others; about 4.8% of the full set was active somewhere.

SMILES | T cruzi repl | WT yeast gro inh | Beta cell apopt | Efflux pump inh | SUMO Mot1 rescue | CSC inhib
O=c1[nH]c2ccccc2cc1CN(Cc1cccnc1)S(=O)(=O)c1ccc([N+](=O)[O-])cc1 | 56* | . | . | 0 | 31 | -8
CCOc1ccc(CN2CCN(Cc3[nH]c4ccc(OC)cc4c3C)CC2CCO)cc1 (configuration not stated) | 72* | 10 | . | 0 | 11 | -9
O=C(O)CSCc1cnn(-c2ccccc2)c1-n1cccc1 | -5 | 8 | -6 | 0 | -2 | 7
Cc1cccc(-c2nc(Nc3cccc(O)c3)c3ccccc3n2)c1 | 11 | . | -5 | 0 | 60 | 81*
Cc1c(C(=O)Nc2ccc(Cl)cc2)c2ccccn2c1CCc1ccncc1 | 63* | 20 | 12 | 0 | -1 | 21
Fc1ccccc1CNc1ncnc2sccc12 | -38 | . | 53 | 0 | -14 | 7
CCn1c2ccccc2c2cc(NC(=O)c3cc(OC)c(OC)c(OC)c3)ccc21 | 57* | 16 | . | 0 | 4 | .
COc1ccc(-n2ncc(C(C)NS(=O)(=O)c3cc(F)ccc3C)c2C)cc1 (configuration not stated) | 8 | . | 5 | 0 | -3 | 0
CC(C)C(=O)NC(=S)N(Cc1ccccc1)Cc1ccccc1 | -24 | 33 | -1 | 0 | 5 | -7
CCOC(=O)N1CCN(C(=O)c2ccc(NC(=O)c3ccc(C)cc3)cc2)CC1 | -12 | -7 | 0 | 0 | 0 | -6
Cc1ccc(C)c(N=Nc2ccc(O)c3ncccc23)c1 | 31 | 0 | 88* | 0 | -6 | 103*
COc1ccccc1OCC(=O)Nc1nnc(C2CCCC2)s1 | -7 | . | -2 | 0 | 1 | -5
Cc1c(C(c2ccc([N+](=O)[O-])cc2)c2c(C)n(C)n(-c3ccccc3)c2=O)c(=O)n(-c2ccccc2)n1C | 1 | 5 | -3 | 0 | -35 | -9
CN(C)CCCN(C(=O)COc1ccccc1)c1nc2ccc(F)cc2s1 | 47 | -13 | -9 | 0 | 15 | -11
COc1ccc(C(=O)Nc2ccnn2C2CCN(C(=O)C3CCOC3)CC2)cc1 (configuration not stated) | -15 | . | -3 | 0 | -6 | -1
CN(CCc1ccccn1)C(=O)c1cccnc1Oc1ccc(Cl)cc1 | 4 | . | . | 0 | 4 | -9
c1ccc(CNc2nc(NCc3ccccc3)c3ccccc3n2)cc1 | 38 | . | 114* | 0 | -28 | 135*
CCCCN(CC)CCCNC(=O)c1cn(-c2ccc(OC)cc2)c(=O)c2ccccc12 | 58* | . | -2 | 0 | 1 | -21
CC(C)(O)C(=O)NNC(=S)Nc1cccc(C(F)(F)F)c1 | -2 | -5 | 6 | 0 | -6 | -6
O=C(NCCc1nc2ccccc2[nH]1)c1cccc(Br)c1 | 56* | -1 | 2 | 0 | -5 | -11
CCOC(=O)CN1N=C(/C=C/c2ccccc2)CCC1=O | -3 | . | -3 | 0 | -5 | -5
O=C(NC1CCCc2c1cnn2-c1cc(F)cc(F)c1)c1ccccn1 (configuration not stated) | 1 | . | 2 | 5.3* | 123 | -16
CCCCN(CC)CCNC(=O)c1nn(-c2ccc(OC)cc2)c(=O)c2c1c1ccccc1n2C | 57* | 9 | -1 | 0 | 3 | -9
CNC(=S)/N=C/NOCc1ccc(Cl)cc1Cl | 74* | 62* | . | 0 | 4 | -2
O=C(Nc1ccc(Cl)c(Cl)c1)Nc1ccc(Br)cc1F | 53 | 81* | . | 0 | 1 | 92*
SMILES | T cruzi repl | WT yeast gro inh | Beta cell apopt | Efflux pump inh | SUMO Mot1 rescue | CSC inhib
COc1ccc(S(=O)(=O)Nc2ccc3c(c2)N(C(C)=O)CCC3)cc1 | -5 | . | 24 | 0 | -7 | .
COc1ccc2[nH]c3c(=O)n(/N=C/[C@H]4C(C)C=C(C)CC4C)c(=O)[nH]c3c2c1 (some centres not stated) | 1 | -20 | 5 | 0 | 0 | 88*
CC(=O)N1c2ccc(S(=O)(=O)N3CCC(C(=O)Nc4ccc(C)cn4)CC3)cc2CC1C (configuration not stated) | 3 | . | 5 | 0 | 0 | -11
CC(C)(C)c1ccc(NC(=O)Cn2cnc3cc([N+](=O)[O-])ccc3c2=O)cc1 | 72* | 11 | . | 0 | 11 | -11
CC1CCCCN1C(=O)CCS(=O)(=O)c1cccc2nonc12 (configuration not stated) | 10 | -5 | 1 | 0 | -30 | .
O=[N+]([O-])c1ccc(NCCCNS(=O)(=O)c2ccc(Cl)cc2)c(Cl)c1 | 2 | 60* | 18 | 0 | 9 | 2
